The text below walks through data of ChEMBL document CHEMBL4145559 (ACS Med Chem Lett, 2018).

One series deals with Escherichia coli. Nature of the series: Antimicrobial activity against Escherichia coli MG1655 by broth micro dilution method. In kind it is functional, organism-based. The conditions noted are these: K-12 substr. MG1655. Put shortly:
(§1)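 MICs determined by the standard CLSI broth microdilution method on intact bacteria (E. coli MG1655; S. epidermidis RP26A).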

In another series the test system is Yersinia pestis. Nature of the series: Antimicrobial activity against Yersinia pestis KIM6+. The class given is functional.
Series [1] can be described thus: Inhibition of Escherichia coli type 1 signal peptidase using peptide substrate after 30 mins by fluorescence assay. The gist of the method: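 Purified E. coli SPase was assayed with the internally quenched fluorogenic peptide (Dabcyl)-AGHDAHA↓SET-(EDANS), with cleavage at the arrow separating the EDANS donor from the Dabcyl acceptor. IC50 was taken as the half-maximal inhibitory concentration.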

Series [2] relates to Staphylococcus epidermidis. The series is described as follows: Antimicrobial activity against Staphylococcus epidermidis RP26A. In kind it is functional. Put shortly:
as §1

In the next series the test system is HEK293. The series is described as follows: Cytotoxicity against HEK293 cells up to 128 ug/ml after 24 hrs by resazurin dye based fluorescence assay. The class given is cell-based. The conditions noted are these: human, hek293, 24 h.

≈ marks a conversion by molar mass, not a printed value. Calls of active or inactive are those of the source.

`C[C@@H](O)[C@H]1C(=O)N2C(C(=O)O)=CS[C@H]12`: the result in the series with Escherichia coli was inactive. In addition, the MIC (against Yersinia pestis; in series [2]) was 128 µg/mL (≈ 595 µM) throughout. In addition, in series [1], the 50% inhibitory concentration (IC50) (as a rule, the concentration that inhibits the measured activity by half) is 2.99 µg/mL (≈ 13.9 µM).

Regarding `C[C@@H](O)[C@H]1C(=O)N2C(C(=O)O)=C(SCCO)S[C@H]12`, the MIC (commonly the smallest concentration in the dilution series that meets the test's criterion for growth inhibition) in the series with Yersinia pestis is 32 µg/mL (≈ 110 µM); in series [2], 8 µg/mL (≈ 27.5 µM). Besides, the Activity entry in the series with HEK293 is recorded as “Non-Toxic”. The same compound displayed a 50% inhibitory concentration (IC50) in series [1] of 1.49 µg/mL (≈ 5.11 µM).

Consider `C[C@@H](O)[C@H]1C(=O)N2C(C(=O)O)=C(SCCOC(N)=O)S[C@H]12` [Sch-34343], for which the MIC was 16 µg/mL (≈ 47.9 µM) against Yersinia pestis and 4 µg/mL (≈ 12 µM) in series [2]. In series [1], this compound had an IC50 of 0.96 µg/mL (≈ 2.87 µM).

For the compound `CNCCSC1=C(C(=O)O)N2C(=O)[C@H]([C@@H](C)O)[C@H]2S1`, the minimum inhibitory concentration (MIC) (against Yersinia pestis; in series [2]) was over 128 µg/mL each time. The IC50 in series [1] stood at 6.37 µg/mL (≈ 20.9 µM).

`C[C@@H](O)[C@H]1C(=O)N2C(C(=O)O)=C(SCCN(C)C)S[C@H]12`: the MIC (against Yersinia pestis; in series [2]) was over 128 µg/mL each time. The compound further displayed an IC50 in series [1] of 3.95 µg/mL (≈ 12.4 µM).

Regarding `C[C@@H](O)[C@H]1C(=O)N2C(C(=O)O)=C(S[C@@H]3CC[S+]([O-])C3)S[C@H]12` (stereo not given in full), in series [1], the IC50 was found to be 1.16 µg/mL (≈ 3.32 µM). 16 µg/mL (≈ 45.8 µM) was the least that counted as inhibitory in series [2] (MIC).

Turning to `C[C@@H](O)[C@H]1C(=O)N2C(C(=O)O)=C(S[C@@H]3CN[C@H](C(=O)N(C)C)C3)S[C@H]12`, the MIC against Yersinia pestis worked out at 64 µg/mL (≈ 165 µM); in series [2], 32 µg/mL (≈ 82.6 µM). Further, the IC50 in series [1] amounted to 1.22 µg/mL (≈ 3.15 µM).

For `C[C@@H](O)[C@H]1C(=O)N2C(C(=O)O)=C(S[C@H]3CCNC3)S[C@H]12`, the MIC (in the series with Yersinia pestis; in series [2]) was 8 µg/mL (≈ 25.3 µM) throughout. In series [1], this compound yielded a 50% inhibitory concentration (IC50) of 0.8 µg/mL (≈ 2.53 µM).

For the compound `C[C@@H](O)[C@H]1C(=O)N2C(C(=O)O)=C(SCCNC=N)S[C@H]12`, the MIC against Yersinia pestis amounted to 16 µg/mL (≈ 50.4 µM); in series [2], 8 µg/mL (≈ 25.2 µM). In the series on HEK293, the Activity result is “Non-Toxic”. Further, in series [1], the IC50 stood at 1.04 µg/mL (≈ 3.28 µM).

For the compound `C[C@@H](O)[C@H]1C(=O)N2C(C(=O)O)=C(SCCN)S[C@H]12`, the MIC (in the series on Yersinia pestis; in series [2]) was 16 µg/mL (≈ 55.1 µM) each time. Moreover, the Activity result with HEK293 is on record as “Non-Toxic”. In addition, the IC50 in series [1] is 0.63 µg/mL (≈ 2.17 µM).

For the compound `C[C@@H](O)[C@H]1C(=O)N2C(C(=O)O)=C(CCc3ccccn3)S[C@H]12`, the MIC against Yersinia pestis was determined as 32 µg/mL (≈ 99.9 µM); in series [2] it was 16 µg/mL (≈ 49.9 µM). Further, the IC50 in series [1] came out at 1.31 µg/mL (≈ 4.09 µM).

Turning to `C[C@@H](O)[C@H]1C(=O)N2C(C(=O)O)=C(S[C@@H]3CCNC3)S[C@H]12`, the MIC amounted to 16 µg/mL (≈ 50.6 µM) in the series on Yersinia pestis and 4 µg/mL (≈ 12.6 µM) in series [2]. Further, the Activity entry with HEK293 is “Non-Toxic”. In addition, in series [1], the IC50 came to 1.75 µg/mL (≈ 5.53 µM).
